Source: ChEMBL document CHEMBL2150980 (Eur J Med Chem, 2012)

Legend:
[1] = molecular target: T1, Alpha-1B adrenergic receptor (Homo sapiens, UniProt P35368); test: Displacement of [3H]prazosin from human cloned alpha1B adrenoceptor expressed in CHO cell membranes after 30 mins by liquid scintillation counter
T1 sequence (P35368 whole entry): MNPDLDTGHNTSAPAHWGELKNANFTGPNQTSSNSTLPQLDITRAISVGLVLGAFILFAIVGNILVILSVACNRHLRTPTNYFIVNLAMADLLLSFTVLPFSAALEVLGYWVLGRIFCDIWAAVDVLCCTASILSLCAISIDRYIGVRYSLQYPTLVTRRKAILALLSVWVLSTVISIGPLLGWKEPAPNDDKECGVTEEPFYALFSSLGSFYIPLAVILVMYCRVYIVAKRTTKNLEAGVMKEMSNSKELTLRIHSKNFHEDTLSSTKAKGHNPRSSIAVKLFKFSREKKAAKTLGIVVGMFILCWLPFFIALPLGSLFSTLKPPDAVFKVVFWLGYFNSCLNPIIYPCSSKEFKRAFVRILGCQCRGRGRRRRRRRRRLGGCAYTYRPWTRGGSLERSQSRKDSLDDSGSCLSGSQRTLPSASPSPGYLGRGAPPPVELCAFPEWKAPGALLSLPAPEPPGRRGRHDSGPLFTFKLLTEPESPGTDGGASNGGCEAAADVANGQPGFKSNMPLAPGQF

[2] = molecular target: T2, Alpha-1A adrenergic receptor (Cavia porcellus) (UniProt Q9WU25); test: Inverse agonist activity at alpha1A adrenoceptor in guinea pig thoracic aorta assessed as inhibition of ca2+-induced IRT at 10 nM after 30 mins; format: functional, tissue-based
T2 sequence (whole entry): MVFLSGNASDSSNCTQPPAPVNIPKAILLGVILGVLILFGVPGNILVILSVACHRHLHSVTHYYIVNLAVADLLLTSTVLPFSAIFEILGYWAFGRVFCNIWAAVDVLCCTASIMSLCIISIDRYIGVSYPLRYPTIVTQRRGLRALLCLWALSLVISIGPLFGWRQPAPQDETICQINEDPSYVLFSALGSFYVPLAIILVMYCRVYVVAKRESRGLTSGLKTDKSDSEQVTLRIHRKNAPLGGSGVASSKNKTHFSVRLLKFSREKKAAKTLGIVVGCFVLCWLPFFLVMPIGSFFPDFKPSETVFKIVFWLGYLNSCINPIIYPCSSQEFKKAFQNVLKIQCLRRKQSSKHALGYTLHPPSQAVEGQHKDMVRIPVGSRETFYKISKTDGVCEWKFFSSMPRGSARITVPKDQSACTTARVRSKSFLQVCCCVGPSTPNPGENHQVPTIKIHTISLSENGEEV
Summary of the method: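 Tissue in Krebs equilibrated 1 h at 1 g, then given a single (−)-noradrenaline dose. Washed 1 h in Ca2+-free Krebs with 0.1 mM EDTA, with agonist reapplied until no contraction (internal Ca2+ stores depleted). Antagonist 10 nM for 30 min, then Ca2+ 1.8 mM added. Result is % decrease versus IRT without any agent; mean ± SE, 4–7 experiments.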

[3] = molecular target: T3, Alpha-1A adrenergic receptor (Rattus norvegicus, UniProt P43140); test: Antagonist activity at alpha1A adrenoceptor in Sprague-Dawley rat prostatic vas deferens assessed as inhibition of noradrenaline-induced contractions after 30 mins; format: functional, tissue-based; conditions: read-out: pA2 (converted)
T3 sequence (P43140 whole entry): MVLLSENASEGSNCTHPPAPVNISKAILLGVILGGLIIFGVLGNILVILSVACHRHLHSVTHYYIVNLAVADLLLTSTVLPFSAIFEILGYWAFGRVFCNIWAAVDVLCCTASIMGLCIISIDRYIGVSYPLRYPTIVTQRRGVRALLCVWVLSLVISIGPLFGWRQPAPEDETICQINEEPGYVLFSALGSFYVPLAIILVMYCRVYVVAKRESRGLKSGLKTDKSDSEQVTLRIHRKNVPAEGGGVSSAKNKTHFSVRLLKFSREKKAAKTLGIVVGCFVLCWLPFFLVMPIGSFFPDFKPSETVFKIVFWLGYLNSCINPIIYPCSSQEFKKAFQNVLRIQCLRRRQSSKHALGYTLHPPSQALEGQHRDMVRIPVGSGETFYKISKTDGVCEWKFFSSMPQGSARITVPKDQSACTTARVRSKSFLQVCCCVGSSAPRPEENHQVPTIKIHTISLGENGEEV

[4] = molecular target: T4, Alpha-1D adrenergic receptor (Rattus norvegicus, UniProt P23944); test: Antagonist activity at alpha1D adrenoceptor in Sprague-Dawley rat thoracic aorta assessed as inhibition of noradrenaline-induced contractions after 30 mins; format: functional, tissue-based; conditions: read-out: pA2 (converted)
T4 sequence (P23944 whole entry): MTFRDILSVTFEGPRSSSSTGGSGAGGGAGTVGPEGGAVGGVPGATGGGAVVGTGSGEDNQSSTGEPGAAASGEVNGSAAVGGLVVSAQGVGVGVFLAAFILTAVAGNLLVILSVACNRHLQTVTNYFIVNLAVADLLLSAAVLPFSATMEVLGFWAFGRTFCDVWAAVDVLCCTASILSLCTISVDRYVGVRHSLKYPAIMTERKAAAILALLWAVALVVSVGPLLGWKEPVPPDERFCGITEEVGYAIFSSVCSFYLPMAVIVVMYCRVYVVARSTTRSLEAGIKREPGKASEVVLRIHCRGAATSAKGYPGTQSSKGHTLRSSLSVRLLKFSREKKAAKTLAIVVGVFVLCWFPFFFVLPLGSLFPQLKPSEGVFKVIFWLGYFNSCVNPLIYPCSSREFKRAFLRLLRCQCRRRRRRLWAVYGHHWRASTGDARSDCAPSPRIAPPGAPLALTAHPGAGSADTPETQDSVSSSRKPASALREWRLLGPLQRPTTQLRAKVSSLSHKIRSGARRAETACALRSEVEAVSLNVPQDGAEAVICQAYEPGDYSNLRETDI

[5] = molecular target: T5, Alpha-1D adrenergic receptor (Homo sapiens, UniProt P25100); test: Displacement of [3H]prazosin from human cloned alpha1D adrenoceptor expressed in CHO cell membranes after 30 mins by liquid scintillation counter
T5 sequence (P25100 whole entry): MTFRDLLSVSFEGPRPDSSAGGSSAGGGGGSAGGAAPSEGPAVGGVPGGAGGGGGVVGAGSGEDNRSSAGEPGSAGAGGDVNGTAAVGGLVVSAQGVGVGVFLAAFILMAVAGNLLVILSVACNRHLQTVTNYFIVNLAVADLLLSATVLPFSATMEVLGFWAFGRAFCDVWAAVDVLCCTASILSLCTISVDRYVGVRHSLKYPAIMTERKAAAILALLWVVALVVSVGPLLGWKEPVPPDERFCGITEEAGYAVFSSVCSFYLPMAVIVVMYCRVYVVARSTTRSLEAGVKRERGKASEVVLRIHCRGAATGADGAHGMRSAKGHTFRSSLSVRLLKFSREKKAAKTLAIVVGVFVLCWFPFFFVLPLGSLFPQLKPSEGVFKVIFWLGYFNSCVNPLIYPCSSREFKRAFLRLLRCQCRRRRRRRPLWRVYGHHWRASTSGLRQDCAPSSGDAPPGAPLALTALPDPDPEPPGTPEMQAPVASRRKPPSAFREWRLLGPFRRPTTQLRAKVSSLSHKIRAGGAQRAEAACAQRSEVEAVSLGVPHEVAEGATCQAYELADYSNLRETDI

| Ki [1] | inhibition [2] | Kb [3] | Kb [4] | Ki [5] | Structure (SMILES) |
| --- | --- | --- | --- | --- | --- |
| 2.19 nM | 80% | 0.275 nM | 3.02 nM | 0.708 nM | COc1cccc(OC)c1OCCNC[C@H]1COc2cccc(Cl)c2O1.Cl |
| 30.9 nM | 100% | 166 nM | 51.3 nM | 8.91 nM | COc1cccc(OC)c1OCCNC[C@H]1COc2cccc(O)c2O1.Cl |
| 2.75 nM | 60% | 1.7 nM | 11.7 nM | 0.372 nM | COc1cccc(OC)c1OCCNC[C@H]1COc2cccc(OC)c2O1.Cl |
| 2.4 nM | 100% | 28.8 nM | 9.33 nM | 0.49 nM | COc1cccc(OC)c1OCCNC[C@H]1COc2cccc(F)c2O1.Cl |
| 447 nM | 79% | 53.7 nM | 5.75 nM | 79.4 nM | COc1cccc(OC)c1OCCNC[C@H]1COc2c(OC)cccc2O1.Cl |
